Consider 16 molecules from PubChem BioAssay.

Assay [1] can be described thus: reducers of endogenous Her2 protein level, primary screen, SKBR3 breast tumor cells, AlphaScreen, ATP viability (AID 461;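 active = Her2 level under about 52% in both replicate screens, with viability over 70% of control, limit read from the data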;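 for Her2 level: lower value means less Her2 protein in the cells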;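 for viability: percent of carrier control wells set as 100% viability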). Particulars: 18-24 h, measured here: SKBR3 viability, ATP luminescence, at 10 µM. For orientation: In Alpha technology, singlet oxygen from a donor bead excites a nearby acceptor bead.
Assay [2] deals with Receptor tyrosine-protein kinase erbB-2 (Homo sapiens) (UniProt P04626). Described as above. The following applies: 18-24 h, at 10 µM, stronger effect = lower value.
Receptor tyrosine-protein kinase erbB-2 (Homo sapiens), sequence (P04626 whole entry, looked up): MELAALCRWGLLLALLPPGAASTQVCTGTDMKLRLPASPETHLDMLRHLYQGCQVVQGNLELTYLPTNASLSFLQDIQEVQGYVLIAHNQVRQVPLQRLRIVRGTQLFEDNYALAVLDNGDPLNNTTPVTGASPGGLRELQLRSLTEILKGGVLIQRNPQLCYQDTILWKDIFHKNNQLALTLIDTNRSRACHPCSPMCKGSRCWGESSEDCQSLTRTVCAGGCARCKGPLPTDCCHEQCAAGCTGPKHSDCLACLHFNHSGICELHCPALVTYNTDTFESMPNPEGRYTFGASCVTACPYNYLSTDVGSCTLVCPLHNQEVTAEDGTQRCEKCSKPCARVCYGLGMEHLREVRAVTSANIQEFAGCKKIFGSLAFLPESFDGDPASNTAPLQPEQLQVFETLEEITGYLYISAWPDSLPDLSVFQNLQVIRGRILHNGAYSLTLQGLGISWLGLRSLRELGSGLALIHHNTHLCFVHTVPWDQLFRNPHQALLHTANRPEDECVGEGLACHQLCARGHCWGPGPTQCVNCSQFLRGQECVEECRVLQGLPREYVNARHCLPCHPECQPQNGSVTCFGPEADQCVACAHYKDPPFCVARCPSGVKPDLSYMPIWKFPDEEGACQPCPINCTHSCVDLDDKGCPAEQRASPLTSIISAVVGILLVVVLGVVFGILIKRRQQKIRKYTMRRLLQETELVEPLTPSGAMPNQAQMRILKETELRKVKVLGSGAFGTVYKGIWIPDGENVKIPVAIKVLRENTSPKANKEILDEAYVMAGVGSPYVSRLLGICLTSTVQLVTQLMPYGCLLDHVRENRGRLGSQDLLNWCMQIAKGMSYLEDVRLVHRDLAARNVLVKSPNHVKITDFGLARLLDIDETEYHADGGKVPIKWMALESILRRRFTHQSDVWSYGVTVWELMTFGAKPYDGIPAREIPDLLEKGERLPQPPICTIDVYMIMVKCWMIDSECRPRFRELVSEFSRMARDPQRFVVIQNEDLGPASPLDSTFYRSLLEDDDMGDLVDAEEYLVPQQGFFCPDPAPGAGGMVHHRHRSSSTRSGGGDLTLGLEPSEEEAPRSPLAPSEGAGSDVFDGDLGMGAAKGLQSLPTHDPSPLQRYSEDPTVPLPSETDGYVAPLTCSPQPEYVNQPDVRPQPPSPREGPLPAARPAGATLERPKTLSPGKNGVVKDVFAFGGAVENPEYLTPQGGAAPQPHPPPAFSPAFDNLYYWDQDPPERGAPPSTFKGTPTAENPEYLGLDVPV
Assay [3] can be described thus: SK-BR-3 cell growth inhibitors, pilot screen, 24 h, human (AID 572;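 active = viability at or below 10% of carrier control in both of two separate runs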;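 note: compound exposure lasted between 18 and 24 h rather than exactly 24 h; 100% = carrier-treated control wells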). The following applies: SK-BR-3 viability, CellTiter-Glo luminescence, at 10 µM, stronger effect = lower value. Background: ATP-based viability assays read luminescence as a measure of living cells.
Assay [4] is described as follows: HUVEC growth inhibition – cell-based, human, primary screen (AID 575;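 active = viability at or below 30% in both replicate assays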;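 note: 100% = median of untreated cell wells with 0.1% DMSO on each plate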). The following applies: HUVEC proliferation, CellTiter-Glo luminescence, 72 h; at 10 µM; stronger effect = lower value. Put shortly: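 System: primary human umbilical vein endothelial cells; Quantity: 1250 endothelial cells in each well; Buffer or medium: supplemented EBM, 2% fetal bovine serum; Doses: one dose, 10 µM final, 0.1% DMSO; Incubation: 72 h compound incubation; Technique: ATP-based CellTiter-Glo luminescent read; Evaluation: percent of median DMSO-control luminescence; Controls: vehicle and MePR control wells.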

The nature of assay [5]: growth inhibitors of H69AR lung tumor, primary screen, human, duplicate replicates (AID 580).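 Note: 100% = mean luminescence of untreated wells and 0% = no signal.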 Particulars: H69AR lung tumor cells viability, ATP luminescence, 72 h; at 10 µM; stronger effect = lower value.
Assay [6] in a line: reversal of MRP1-mediated doxorubicin resistance, pilot screen, H69AR cells, doxorubicin co-treatment (AID 601;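 active = viability loss from added drug above about 55%, and viability with drug at most 40%, in both replicates, limit read from the data, passing the limit was not always enough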). Particulars: CellTiter-Glo, 72 h, at 10 µM; for differential viability (reversal): stronger effect = higher value.
The nature of assay [7]: 384-well plate pilot, post-Golgi transport modulator project, inhibition of yeast transport mutant growth (AID 636; in the data active = inhibition above about 31%). Particulars: absorbance 615 nm, about 18 h, stronger effect = higher value.
Assay [8] can be described thus: growth suppression of yeast trafficking mutant, preliminary HTS, modulators of trafficking downstream of Golgi apparatus project, 1536-format plate, OD 615 nm (AID 637; in the data active = inhibition above about 30%). Particulars: yeast transport mutant growth, absorbance 615 nm, 18 h; stronger effect = higher value.
Setting [9] is: H69AR cells + 2 uM doxorubicin, measured here: viability with 2 uM doxorubicin, stronger effect = lower value.
[10] abbreviates: H69AR cells, compound alone cytotoxicity.

Calls of active or inactive are those of the source.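 Rule for the calls, unless noted: active = viability at or under a set limit in both replicates, limit being median viability minus 3 SD (cut at about 48% in these data, passing the limit was not always enough); inconclusive = at or under the limit in just one replicate; inactive = at or above the limit in both replicates.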

Broadly, the viability is a read-out of living cells in per cent, often relative to untreated cells. For orientation: inhibition means the drop in the measured response relative to a control, in per cent. Turning to `CCOCCCNC(=O)C1CCN(C(=O)Nc2ccc(Cl)cc2)CC1`, the viability in assay [1] is 103%; in assay [3] it was 103% (inactive); in assay [4], 94.7% (inactive); in assay [5], 102% (inactive); in assay [6] (setting [9]), 90.8%; in assay [6] (setting [10]), 102%. Besides, the Her2 level in assay [2] was 92.5% (inactive). Moreover, the differential viability (reversal) in assay [6] (H69AR cells + 2 uM doxorubicin) was 10.9% (inactive). The inhibition in assay [7] was -5% (inactive); in assay [8], -1% (inactive).

As for `COc1ccc(-c2noc(-c3ccccc3C(=O)Nc3cccnc3)n2)cc1OC`, the viability was 89.5% in assay [1]; 89.5% (inactive) in assay [3]; 80.6% (inactive) in assay [4]; 90.4% (inactive) in assay [5]; 75.7% in assay [6] (setting [9]); 90.4% in assay [6] (setting [10]). Further, the Her2 level in assay [2] is 83% (inactive). Also, in assay [6] (H69AR cells + 2 uM doxorubicin), the differential viability (reversal) was 14.8% (inactive). Further, the results for the inhibition in assay [7] and in assay [8] were -3.6% (inactive) and -2.38% (inactive), respectively.

With `COC(=O)CSc1nc2ncc(Cl)cc2[nH]1`, the viability in assay [1] is 101%; in assay [3] it was 101% (inactive); in assay [4] it was 89.3% (inactive); in assay [5] it was 89.8% (inactive); in assay [6] (setting [9]), 88.7%; in assay [6] (setting [10]), 89.8%. Also, in assay [2], the Her2 level is 92.5% (inactive). Moreover, in assay [6] (H69AR cells + 2 uM doxorubicin), the differential viability (reversal) is 1.08% (inactive). For the same molecule, the inhibition in assay [7] was -5.06% (inactive); in assay [8], 1.15% (inactive).

With `Cc1ccc(Oc2ccc(-c3nc(N)nc(N)n3)cc2)cc1`, the viability in assay [1] is 112%; in assay [3] it was 112% (inactive); in assay [4] it was 76.6% (inactive); in assay [5], 108% (inactive); in assay [6] (setting [9]), 84.8%; in assay [6] (setting [10]), 108%. Further, the Her2 level in assay [2] was 82% (inactive). Besides, the differential viability (reversal) in assay [6] (H69AR cells + 2 uM doxorubicin) is 23.1% (inactive). In addition, the results for the inhibition in assay [7] and in assay [8] were -5.33% (inactive) and 2.1% (inactive), respectively.

In the case of `O=C(CCN1C(=O)c2ccccc2C1=O)OCN1C(=O)c2ccccc2C1=O`, the viability is 95% in assay [1]; 95% (inactive) in assay [3]; 97.7% (inactive) in assay [4]; 91.8% (inactive) in assay [5]; 102% in assay [6] (setting [9]); 91.8% in assay [6] (setting [10]). Further, the Her2 level in assay [2] was 108% (inactive). Moreover, the differential viability (reversal) in assay [6] (H69AR cells + 2 uM doxorubicin) is -10.6% (inactive). The inhibition was 6.8% (inactive) in assay [7] and -3.17% (inactive) in assay [8].

Take `Cc1cccc(C2c3c(n(C)c(=O)n(C)c3=O)N=C3c4ccccc4C(=O)C32)c1` (stereo not given): the viability in assay [1] was 101%; in assay [3], 101% (inactive); in assay [4], 43.8% (inactive); in assay [5], 24.3% (active); in assay [6] (setting [9]) it was 34%; in assay [6] (setting [10]), 24.3%. Besides, the Her2 level in assay [2] was 82.5% (inactive). Also, the differential viability (reversal) in assay [6] (H69AR cells + 2 uM doxorubicin) is -9.63% (inactive). Besides, the inhibition in assay [7] is -7.47% (inactive); in assay [8], 0.32% (inactive).

Consider `Cc1ccc(NC(=O)c2ccc(NS(=O)(=O)c3c(C)noc3C)cc2)cc1C`, for which the viability was 97% in assay [1]; 97% (inactive) in assay [3]; 84.1% (inactive) in assay [4]; 95% (inactive) in assay [5]; 83.4% in assay [6] (setting [9]); 95% in assay [6] (setting [10]). Also, in assay [2], the Her2 level is 81.5% (inactive). Moreover, the differential viability (reversal) in assay [6] (H69AR cells + 2 uM doxorubicin) was 11.6% (inactive). For the same molecule, the inhibition in assay [7] was -2.24% (inactive); in assay [8] it was -4.55% (inactive).

As for `O=C(NCC1COc2ccccc2O1)c1ccccc1` (stereo not given), the viability in assay [1] was 79%; in assay [3], 79% (inactive); in assay [4] it was 113% (inactive); in assay [5], 92.9% (inactive); in assay [6] (setting [9]) it was 90.4%; in assay [6] (setting [10]) it was 92.9%. Also, in assay [2], the Her2 level is 95% (inactive). Further, the differential viability (reversal) in assay [6] (H69AR cells + 2 uM doxorubicin) was 2.58% (inactive). Further, the inhibition in assay [7] is -4.27% (inactive); in assay [8], 0.33% (inactive).

`C=CCn1cnc2c(NCc3ccccc3)ncnc21`: the viability in assay [1] is 85.5%; in assay [3] it was 85.5% (inactive); in assay [4], 96.9% (inactive); in assay [5], 97.1% (inactive); in assay [6] (setting [9]), 100%; in assay [6] (setting [10]) it was 97.1%. Further, the Her2 level in assay [2] was 94% (inactive). In addition, the differential viability (reversal) in assay [6] (H69AR cells + 2 uM doxorubicin) was -3.4% (inactive). For the same molecule, the values for the inhibition in assay [7] and in assay [8] were 1.71% (inactive) and -7.9% (inactive), respectively.

Take `CCCCCOC(=O)C1=C(C)N(C)C(=O)NC1c1cc(Br)c(O)c(OC)c1` (stereo not given): the viability was 114% in assay [1]; 114% (inactive) in assay [3]; 72.7% (inactive) in assay [4]; 83.2% (inactive) in assay [5]; 86.5% in assay [6] (setting [9]); 83.2% in assay [6] (setting [10]). In addition, the Her2 level in assay [2] was 106% (inactive). The differential viability (reversal) in assay [6] (H69AR cells + 2 uM doxorubicin) is -3.32% (inactive). Besides, the figures for the inhibition in assay [7] and in assay [8] were -7.14% (inactive) and -7.62% (inactive), respectively.

Turning to `COc1ccc2ccccc2c1CN1CCN(C)CC1`, the viability in assay [1] was 97%; in assay [3], 97% (inactive); in assay [4] it was 75.1% (inactive); in assay [5] it was 104% (inactive); in assay [6] (setting [9]) it was 96.6%; in assay [6] (setting [10]), 104%. In addition, in assay [2], the Her2 level was 94.5% (inactive). Further, the differential viability (reversal) in assay [6] (H69AR cells + 2 uM doxorubicin) is 7.19% (inactive). Also, the inhibition in assay [7] was 1.43% (inactive); in assay [8], -0.66% (inactive).

As to `Cc1cc(C(=O)COC(=O)C2COc3ccccc3O2)c(C)n1CC1CCCO1` (stereo not given), the viability in assay [1] is 82%; in assay [3] it was 82% (inactive); in assay [4] it was 99.4% (inactive); in assay [5], 94% (inactive); in assay [6] (setting [9]), 93.6%; in assay [6] (setting [10]) it was 94%. In assay [2], the Her2 level was 100% (inactive). Moreover, the differential viability (reversal) in assay [6] (H69AR cells + 2 uM doxorubicin) is 0.315% (inactive). The figures for the inhibition in assay [7] and in assay [8] were -0.38% (inactive) and -4.5% (inactive), respectively.

For the molecule `O=C(CSc1nnc2scc(-c3ccccc3)n12)N1CCN(Cc2ccccc2)CC1`, the viability in assay [1] was 89%; in assay [3], 89% (inactive); in assay [4], 103% (inactive); in assay [5], 78.5% (inactive); in assay [6] (setting [9]) it was 70%; in assay [6] (setting [10]) it was 78.5%. Also, the Her2 level in assay [2] is 97.5% (inactive). Moreover, the differential viability (reversal) in assay [6] (H69AR cells + 2 uM doxorubicin) was 8.52% (inactive). Besides, the inhibition is -5.66% (inactive) in assay [7] and -0.32% (inactive) in assay [8].

On to `Cc1noc(C)c1CSc1nnc2n(-c3ccccc3)c(=O)c3ccccc3n12`, for which the viability in assay [1] was 72.5%; in assay [3] it was 72.5% (inactive); in assay [4], 105% (inactive); in assay [5], 81.7% (inactive); in assay [6] (setting [9]) it was 101%; in assay [6] (setting [10]), 81.7%. In addition, the Her2 level in assay [2] is 75.5% (inactive). In addition, the differential viability (reversal) in assay [6] (H69AR cells + 2 uM doxorubicin) is -18.9% (inactive). For the same molecule, the inhibition was 2.31% (inactive) in assay [7] and -5.83% (inactive) in assay [8].

For `COc1ccc(OC)c(C2C(C#N)=C(N)Oc3cc(C)[nH]c(=O)c32)c1` (stereo not given), the viability in assay [1] is 92%; in assay [3], 92% (inactive); in assay [4] it was 83.8% (inactive); in assay [5] it was 99.5% (inactive); in assay [6] (setting [9]) it was 99%; in assay [6] (setting [10]), 99.5%. Further, the Her2 level in assay [2] is 84.5% (inactive). Besides, in assay [6] (H69AR cells + 2 uM doxorubicin), the differential viability (reversal) is 0.505% (inactive). The inhibition in assay [7] is -3.87% (inactive); in assay [8], 0.49% (inactive).

On to `CCC(=O)Nc1cc2nn(-c3ccccc3)nc2cc1Cl`, for which the viability in assay [1] was 91%; in assay [3], 91% (inactive); in assay [4] it was 55% (inactive); in assay [5], 68.2% (inactive); in assay [6] (setting [9]), 70.9%; in assay [6] (setting [10]), 68.2%. In addition, the Her2 level in assay [2] is 90.5% (inactive). Moreover, the differential viability (reversal) in assay [6] (H69AR cells + 2 uM doxorubicin) was -2.75% (inactive). Moreover, the inhibition is -7.57% (inactive) in assay [7] and 5.9% (inactive) in assay [8].
